# High-throughput results from PubChem BioAssay.
# Rce1 inhib: blocks yeast Ras-converting enzyme; yeast membranes, quenched prenylated peptide cleavage fluorescence; calls only; 290,000 tested, 0.27% active; AID 2563;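 active means fall in fluorescence gain of 50% or more versus controls, with final raw signal at or below 3038400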;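 further: plate controls were neutral control wells for no effect and wells lacking membranes for full effect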
# DSG3 Ab inh: human desmoglein-3 autoantibody binding inhibition | P32926 | DSG3-coupled beads, scFv-anti-DSG3-GFP binding, flow cytometry; active compounds read low | binding (percent of control), % at 10 µM | 310,000 tested, 0.48% active;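 active means binding more than 3 SD below its plate's average and above zero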;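 further: hits lower antibody fragment binding to DSG3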
# Target sequence (P32926 whole entry, looked up, the tested form may be a part): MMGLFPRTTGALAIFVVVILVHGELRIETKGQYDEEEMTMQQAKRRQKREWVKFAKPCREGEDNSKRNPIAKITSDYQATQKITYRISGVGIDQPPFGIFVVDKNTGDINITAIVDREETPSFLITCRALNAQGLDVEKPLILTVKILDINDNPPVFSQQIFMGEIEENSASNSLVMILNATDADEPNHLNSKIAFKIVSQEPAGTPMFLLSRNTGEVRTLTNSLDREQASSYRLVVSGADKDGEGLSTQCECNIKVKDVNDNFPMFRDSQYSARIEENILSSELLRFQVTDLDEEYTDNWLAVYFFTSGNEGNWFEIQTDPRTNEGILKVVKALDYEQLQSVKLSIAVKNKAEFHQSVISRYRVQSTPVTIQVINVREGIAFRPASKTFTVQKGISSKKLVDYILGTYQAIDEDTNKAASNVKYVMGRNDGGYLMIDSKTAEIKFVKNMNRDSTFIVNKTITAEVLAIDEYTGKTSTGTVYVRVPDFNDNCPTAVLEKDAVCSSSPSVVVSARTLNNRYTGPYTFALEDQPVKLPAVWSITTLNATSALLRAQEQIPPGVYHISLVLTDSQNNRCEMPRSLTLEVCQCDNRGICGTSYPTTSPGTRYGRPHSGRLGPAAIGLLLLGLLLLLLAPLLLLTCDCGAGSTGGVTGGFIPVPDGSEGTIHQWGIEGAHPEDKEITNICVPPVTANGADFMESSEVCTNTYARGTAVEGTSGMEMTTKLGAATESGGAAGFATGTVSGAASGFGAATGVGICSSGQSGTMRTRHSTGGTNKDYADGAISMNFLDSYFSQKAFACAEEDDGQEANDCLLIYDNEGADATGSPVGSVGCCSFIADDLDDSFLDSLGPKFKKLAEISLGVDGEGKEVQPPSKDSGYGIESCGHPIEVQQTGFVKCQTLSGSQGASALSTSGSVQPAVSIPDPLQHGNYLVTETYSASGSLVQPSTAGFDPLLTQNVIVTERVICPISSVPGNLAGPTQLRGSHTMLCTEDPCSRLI
# NadD inh: NadD (S. aureus) enzyme inhibition; inhibition, % at 20 µM; purified NadD enzyme, colorimetric absorbance read-out; 360,000 tested, 0.78% active; in the data active means inhibition above about 26%
# TbMetRS inhib: Trypanosoma brucei MetRS inhibition; 360,000 tested, 0.4% active; inhibition, % at 11.9 µM; purified T. brucei MetRS, ATP depletion, Kinase-Glo luminescence;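 active means inhibition above a per-plate cutoff of the control wells' mean inhibition plus 3 SD, cut at about 5.5% in these data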;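 further: 0% = DMSO wells median and 100% = median of wells with control inhibitor compound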
#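 Material: T. brucei methionyl-tRNA synthetase, purified; reagent: substrates ATP, L-methionine and bulk Escherichia coli tRNA; dosing: 11.9 µM single point; timing: 15 min plus 2 h at 25 °C; detection: luminescence of leftover ATP; evaluation: % inhibition; control set: DMSO-only wells as low control; replicates: singlicate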
# core dimer inh: blocks dimerization of HCV core protein; TR-FRET GST/Flag-core106 dimerization, 1536-well; inhibition, % at 5 µM; 300,000 tested, 0.33% active; AID 1899;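 active means inhibition above the mean of all tested compounds plus 3 SD, set per screening campaign, cut at about 45% in these data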
#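 System – GST-tagged and Flag-tagged HCV core protein residues 1-106 · Repeats – one well for each compound · Technique – TR-FRET 671 and 617 nm emission · Doses – one concentration, 5 µM, in 0.5% DMSO · Times – 4 h, 22.5 °C incubation · Also added – Eu donor and XL665 acceptor anti-tag antibodies · Measure – percent inhibition of core106 dimerization signal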
# TbMetRS confirm: confirmation of Trypanosoma brucei MetRS inhibitors | 1,400 tested, 93% active | T. brucei MetRS enzyme, luminescence (ATP depletion) | AID 624412 | inhibition, % at 11.9 µM | shares compounds with TbMetRS inhib; in the data active means inhibition above about 7%
# Jurkat cytotox: counter-screen for T. brucei MetRS inhibitors: Jurkat cell cytotoxicity. shares compounds with TbMetRS inhib. Jurkat cells viability, ATP luminescence. inhibition, % at 8.3 µM. 1,400 tested, 12% active. AID 624413; in the data active means inhibition above about 15%;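 further: 0% = vehicle and 100% = reference inhibitor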
# Tb MetRS inh FP: T. brucei MetRS inhibition, orthogonal assay. shares compounds with TbMetRS inhib. purified T. brucei MetRS, fluorescence polarization. inhibition, % at 11.9 µM. 1,400 tested, 44% active; in the data active means inhibition above about 17%;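 further: 0% = vehicle wells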
# An asterisk follows results filed as active; i = inactive; x = no result shown. Shown are actives, neighbours in structure and some others; about 1.9% of the full set was active somewhere.
SMILES,Rce1 inhib,DSG3 Ab inh,NadD inh,TbMetRS inhib,core dimer inh,TbMetRS confirm,Jurkat cytotox,Tb MetRS inh FP
O=C(CCCOc1ccc(Cl)cc1Cl)N/N=C/c1ccccc1,i,102,-20,12*,-3,39*,3,34*
CN1CCN(C(=O)c2ccc(COc3ccc(Cl)cc3Cl)cc2)CC1,i,100,-4,9.9*,-1,19*,8,2
NC1=NC(=O)/C(=C\c2ccc(-c3ccc(Cl)cc3)o2)S1,i,88,15,9.1*,-19,34*,22*,49*
Nc1nc2nonc2nc1N1CCCCC1,i,107,2,7.1*,-5,13*,3,3
CCOC(=O)c1nn(-c2ccccc2C)c2nc(-c3ccc(C)cc3)c(C#N)c(=O)n12,i,109,3,0,27,x,x,x
Cc1ccc(C(=O)Nn2c(O)c(C=C3N=c4ccccc4=N3)sc2=S)cc1,i,94,10,7.5*,-3,14*,7,18*
Cc1cc(Br)cc(Br)c1OCC(=O)NNC(=O)Nc1ccccc1,i,99,2,7.5*,5,45*,-6,30*
COc1cccc(C(=O)NCCN2C(=O)S/C(=C/c3cccs3)C2=O)c1OC,i,85,-2,0,3,x,x,x
COC(=O)c1ccccc1S(=O)(=O)N1CCC(C(=O)NCC2CCCO2)CC1 (configuration not stated),i,112,-2,0,0,x,x,x
OC(c1cc(F)cc(Cl)c1)c1ncc(-c2ccccc2Cl)[nH]1 (configuration not stated),x,x,-6,24*,x,58*,4,24*
COC(=O)c1ccc(CSc2nc3cc(Cl)ccc3s2)o1,i,91,-7,0,0,x,x,x
O=C(CC(=O)Nc1cccc(Cl)c1)N/N=C\c1ccccc1,i,82,2,36*,1,82*,-4,51*
CCOC(=O)CNC(=O)CSc1ccc(-c2nc3ccccc3[nH]2)cn1,x,102,-5,9.1*,4,28*,6,10
CCOc1ccc(/C=C2/SC(=O)NC2=S)cc1,i,126,1,1,-3,x,x,x
Cc1cc(Cl)ccc1OCCCC(=O)NNC(=O)c1ccccc1O,i,92,-1,6.0*,-9,25*,11,22*
CCOc1cc(C(=O)N2CCN(c3ccccc3)CC2)cc(OCC)c1OCC,i,103,12,-1,2,x,x,x
CCc1nn(CC(=O)N2CCN(CC)CC2)c(=O)c2cc3sccc3n12,i,113,-2,1,3,x,x,x
COc1cccc(NC(=O)CN(C)C(=O)c2cc(-c3ccccc3)nc3ccccc23)c1,i,103,-4,0,4,x,x,x
